{"data": "Assay results gathered from unrelated publications", "target": "Serine/threonine-protein kinase ULK3 (ULK3, Homo sapiens, UniProt Q6PHR2)", "Sequence (Q6PHR2 1-472, as in one of the studies)": "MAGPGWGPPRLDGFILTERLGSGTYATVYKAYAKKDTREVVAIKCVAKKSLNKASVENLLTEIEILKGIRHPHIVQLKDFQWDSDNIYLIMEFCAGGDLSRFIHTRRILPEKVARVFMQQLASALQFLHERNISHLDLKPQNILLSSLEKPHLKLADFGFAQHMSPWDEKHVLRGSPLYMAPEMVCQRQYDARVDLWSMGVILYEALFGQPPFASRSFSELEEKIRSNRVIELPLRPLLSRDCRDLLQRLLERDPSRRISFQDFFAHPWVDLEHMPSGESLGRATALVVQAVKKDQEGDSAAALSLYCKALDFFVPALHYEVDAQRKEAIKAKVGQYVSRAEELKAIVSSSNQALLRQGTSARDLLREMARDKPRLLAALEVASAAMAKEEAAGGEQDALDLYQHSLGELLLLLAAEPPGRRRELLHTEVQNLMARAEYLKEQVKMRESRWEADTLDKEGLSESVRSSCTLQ", "note": "Compare with care: the assays were run in different laboratories."}
{"SMILES": "COc1cc(-c2cn(C3CCc4ccccc4N(CC(F)(F)F)C3=O)nn2)ccc1-n1ccc(C)n1 (centres unmarked)", "observed": "cell-free assay", "method": "competition with immobilised ligand", "tested at": "1 µM", "measurement": "remaining binding", "result": "61%"}
{"SMILES": "CS(=O)(=O)CCNCc1ccc(-c2ccc3ncnc(Nc4ccc(OCc5cccc(F)c5)c(Cl)c4)c3c2)o1", "observed": "cell-free assay", "tested at": "0.5 µM", "measurement": "remaining signal", "result": "106%"}
{"SMILES": "Cn1nc(C(F)(F)F)cc1-c1cnc(N2CCc3cc(S(=O)(=O)Nc4c(F)cc(Cl)cc4F)cc(N4CCCC4=O)c32)nc1", "observed": "cell-free assay", "method": "competition with immobilised ligand", "tested at": "1 µM", "measurement": "remaining binding", "result": "100%"}
{"SMILES": "Cc1sc(C(=O)NC2COC2)cc1-n1cc(NC(=O)Nc2c(F)cccc2Cl)cn1", "observed": "enzyme activity", "mode": "inhibitor", "tested at": "10 µM", "measurement": "remaining activity", "result": "105%"}
{"SMILES": "Cc1cc(NC(=O)c2cccc3cc(-c4cccc5[nH]nc(N)c45)ccc23)ccc1F", "observed": "enzyme activity", "mode": "inhibitor", "tested at": "0.1 µM", "measurement": "activity vs control", "result": "98%"}
{"SMILES": "CCc1ccccc1C(=O)Nc1n[nH]c2c(C)c(F)c(C3C(C#N)=C(C)N(C)C(C)=C3C#N)cc12", "observed": "cell-free assay", "method": "competition with immobilised ligand", "tested at": "1 µM", "measurement": "remaining binding", "result": "82%"}
{"SMILES": "COc1cc(Cl)c(C(=O)N[C@@H](CN[C@H]2CC[C@@H](N)CC2)Cc2ccc(C#N)cc2)cc1-c1ccc(CN[C@H](C)c2ccc(C)cc2)o1", "observed": "enzyme activity", "mode": "inhibitor", "tested at": "1 µM", "measurement": "remaining activity", "result": "98%"}
{"SMILES": "Oc1cccc(-c2nc(N3CCOCC3)c3oc4ncccc4c3n2)c1", "observed": "cell-free assay", "tested at": "0.5 µM", "measurement": "remaining signal", "result": "99.7%"}
{"SMILES": "O=C(Nc1cnn(-c2csc(C(=O)NC3COC3)c2)c1)Nc1c(F)cccc1Cl", "observed": "enzyme activity", "mode": "inhibitor", "tested at": "5 µM", "measurement": "remaining activity", "result": "76.6%"}
{"SMILES": "Cc1ccc(C(=O)NCc2ccsc2)cc1C#Cc1cn(C(C)C)c2ncnc(N)c12", "observed": "enzyme activity", "mode": "inhibitor", "tested at": "1 µM", "measurement": "activity vs control", "result": "84%"}
{"SMILES": "CCN(CC)CCNC(=O)c1c(C)[nH]c(/C=C2\\C(=O)Nc3ccc(F)cc32)c1C", "observed": "cell-free assay", "tested at": "0.5 µM", "measurement": "remaining signal", "result": "57.4%"}
{"SMILES": "C[C@@]1(Cc2ccc(C#N)cc2)C(=O)N(c2cc(Cl)cc(Cl)c2)c2ncc(C(=O)NC3(c4nc(C5CCC5)no4)CC3)n21", "observed": "cell-free assay", "method": "competition with immobilised ligand", "tested at": "1 µM", "measurement": "remaining binding", "result": "100%"}
{"SMILES": "Clc1ccc(Nc2nnc(Cc3ccncc3)c3ccccc23)cc1", "observed": "cell-free assay", "tested at": "0.5 µM", "measurement": "remaining signal", "result": "101%"}
{"SMILES": "CCCS(=O)(=O)Nc1ccc(F)c(C(=O)c2c[nH]c3ncc(-c4ccc(Cl)cc4)cc23)c1F", "observed": "enzyme activity", "mode": "inhibitor", "tested at": "1 µM", "measurement": "inhibition", "result": "< 10%"}
